Source: ChEMBL document CHEMBL3393048, “Discovery of potent cytotoxic ortho-aryl chalcones as new scaffold targeting tubulin and mitosis with affinity-based fluorescence” (J Med Chem, 2014)
Active and inactive are the calls of the source. The rule behind the calls is not given here.

Tests used:
A2780 = test: Antiproliferative activity against taxol-resistant human A2780 cells after 48 hrs by SRB method; type: functional, cell-based; details: A2780, 48 h
How it was run: (§1)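 SRB assay. Cells in DMEM high glucose with 10% FBS were seeded at 5000/well and grown 24 h; a day-0 plate was fixed at that point. Compounds were added in triplicate for 48 h. IC50 came from nonlinear regression of dose–response curves from at least two independent experiments.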

Tubulin (Homo sapiens) [1] = molecular target: T1, Tubulin (Homo sapiens) (UniProt P68371+Q9H4B7+P0DPH7+P68366+Q13509+Q71U36+P04350+Q3ZCM7+P07437+P68363+Q9BQE3+Q6PEY2+Q13885+Q9BVA1+Q9BUF5); test: Binding affinity to tubulin (unknown origin) at 4 uM after 30 mins by fluorescence assay; type: protein-complex assay
How it was run: (§2)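 Intrinsic fluorescence on tubulin binding. Compounds were mixed with tubulin (4 μM or 8 μM) in general tubulin buffer and incubated 30 min. Readings were excitation 430/emission 510 nm or excitation 365/emission 465 nm, with kinetic reads from mixing. ΔF = stable emission minus tubulin-only fluorescence. Optimal wavelengths were set by wavelength scanning.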

A549 [2] = test: Cell cycle arrest in human A549 cells assessed as accumulation at G2/M phase at 62.5 nM after 24 hrs by Hoechst 33342 staining-based ArrayScanVTI analysis; type: functional
How it was run: (§3)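 A549 cells were seeded at 5000/well, cultured overnight, then treated 24 h over a 7.81–250 concentration series. Cells were fixed in prewarmed paraformaldehyde 10 min, permeabilized with Triton X-100, and nuclei stained with Hoechst 33342. Imaging was by ArrayScan VTI high-content analysis. Phase percentage = cells within a gated fluorescence intensity / total cells counted.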

A549 [3] = test: Induction of apoptosis in human A549 cells assessed as apoptotic cells after 48 hrs by Annexin V-FITC/propidium iodide staining-based flow cytometry; type: functional, cell-based
A549 [4] = test: Induction of apoptosis in human A549 cells assessed as total apoptotic cells at 0.5 uM after 48 hrs by Annexin V-FITC/propidium iodide staining-based flow cytometry; type: functional
A549 [5] = test: Induction of apoptosis in human A549 cells assessed as necrotic cells at 0.25 uM after 48 hrs by Annexin V-FITC/propidium iodide staining-based flow cytometry (reference value: 0.06%); type: functional
HepG2 = test: Antiproliferative activity against human HepG2 cells after 48 hrs by SRB method; type: functional, cell-based; details: HepG2, 48 h; how it was run: as §1
A549 [6] = test: Induction of apoptosis in human A549 cells assessed as viable cells at 0.25 uM after 48 hrs by Annexin V-FITC/propidium iodide staining-based flow cytometry (reference value: 99.37%); type: functional; details: A549, 48 h, read-out: Activity
Tubulin (Homo sapiens) [7] = molecular target: T1, Tubulin (Homo sapiens); test: Binding affinity to tubulin (unknown origin) after 30 mins by fluorescence assay; type: protein-complex assay; how it was run: as §2
Tubulin (Homo sapiens) [8] = molecular target: T1, Tubulin (Homo sapiens); test: Binding affinity to tubulin (unknown origin) at 4 uM by fluorescence assay; type: protein-complex assay; details: TDE = time-dependent effect; how it was run: as §2
A549 [9] = test: Induction of apoptosis in human A549 cells assessed as viable cells at 1 uM after 48 hrs by Annexin V-FITC/propidium iodide staining-based flow cytometry (reference value: 99.37%); type: functional; details: A549, 48 h, read-out: Activity
A549 [10] = test: Cell cycle arrest in human A549 cells assessed as accumulation at G2/M phase at 7.81 to 250 nM after 24 hrs by Hoechst 33342 staining-based ArrayScanVTI analysis; type: functional; how it was run: as §3
A549 [11] = test: Induction of apoptosis in human A549 cells assessed as total apoptotic cells at 0.75 uM after 48 hrs by Annexin V-FITC/propidium iodide staining-based flow cytometry; type: functional
A549 [12] = test: Induction of apoptosis in human A549 cells assessed as total apoptotic cells at 1 uM after 48 hrs by Annexin V-FITC/propidium iodide staining-based flow cytometry; type: functional
[13] = Drug resistance index, ratio of IC50 for vincristine-resistant human HCT8 cells to IC50 for human HCT8 cells; type: functional, HCT-8
How it was run: (§4)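 Drug resistance index = IC50 in the resistant line / IC50 in its parental line. […] Pairs: A549/CDDP vs A549, MCF-7/DOX vs MCF-7, A2780/TAX vs A2780, HCT-8/VCT vs HCT-8.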

A549 [14] = test: Induction of apoptosis in human A549 cells assessed as late apoptotic cells at 0.25 uM after 48 hrs by Annexin V-FITC/propidium iodide staining-based flow cytometry (reference value: 0.10%); type: functional
A549 [15] = test: Antiproliferative activity against human A549 cells after 48 hrs by SRB method; type: functional, cell-based; details: A549, 48 h
How it was run: as §1, with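 “h. Cells were fixed with TCA at 4 °C for 1 h, stained with 0.4% SRB, and the dye was solubilized in 10 mM Tris pH 10.4. OD was read at 515 nm with day-0 OD subtracted.” for “h.”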

A549 [16] = test: Induction of apoptosis in human A549 cells assessed as necrotic cells at 0.75 uM after 48 hrs by Annexin V-FITC/propidium iodide staining-based flow cytometry (reference value: 0.06%); type: functional
A549 [17] = test: Induction of apoptosis in human A549 cells assessed as viable cells at 0.75 uM after 48 hrs by Annexin V-FITC/propidium iodide staining-based flow cytometry (reference value: 99.37%); type: functional; details: A549, 48 h, read-out: Activity
Tubulin = test: Inhibition of tubulin polymerization (unknown origin) by DAPI staining-based fluorescence microscopy; type: protein-complex assay, Homo sapiens
How it was run: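 Purified tubulin (99% pure; 20 μM as supplied) mixed with compound in general tubulin buffer (80 mM PIPES pH 6.9, 2.0 mM MgCl₂, 0.5 mM EGTA) with 1 mM GTP, 20% glycerol and DAPI reporter. Polymerization tracked kinetically at 37 °C as fluorescence rise (ex 360, em 450 nm). Duplicate wells per concentration. IC50 from at least two independent experiments.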

A549 [18] = test: Induction of apoptosis in human A549 cells assessed as necrotic cells at 1 uM after 48 hrs by Annexin V-FITC/propidium iodide staining-based flow cytometry (reference value: 0.06%); type: functional
[19] = Antiproliferative activity against human CNE2 cells after 48 hrs by SRB method; type: functional, cell-based; details: CNE-2, 48 h; how it was run: as §1
A549 [20] = test: Induction of apoptosis in human A549 cells assessed as early apoptotic cells at 1 uM after 48 hrs by Annexin V-FITC/propidium iodide staining-based flow cytometry (reference value: 0.47%); type: functional
A549 [21] = test: Induction of apoptosis in human A549 cells assessed as early apoptotic cells at 0.75 uM after 48 hrs by Annexin V-FITC/propidium iodide staining-based flow cytometry (reference value: 0.47%); type: functional
A549 [22] = test: Antiproliferative activity against cis-platinum-resistant human A549 cells after 48 hrs by SRB method; type: functional, cell-based; details: A549, 48 h
How it was run: as §1, with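 “h. Cells were fixed with TCA at 4 °C for 1 h, stained with 0.4% SRB, and the dye was solubilized in 10 mM Tris pH 10.4. OD was read at 515 nm with day-0 OD subtracted.” for “h.”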

A549 [23] = test: Induction of apoptosis in human A549 cells assessed as late apoptotic cells at 1 uM after 48 hrs by Annexin V-FITC/propidium iodide staining-based flow cytometry (reference value: 0.10%); type: functional
A549 [24] = test: Drug resistance index, ratio of IC50 for cis-platinum-resistant human A549 cells to IC50 for human A549 cells; type: functional; how it was run: as §4
A549 [25] = test: Induction of apoptosis in human A549 cells assessed as late apoptotic cells at 0.75 uM after 48 hrs by Annexin V-FITC/propidium iodide staining-based flow cytometry (reference value: 0.10%); type: functional

IC50 (A2780): 49 nM
Activity (Tubulin (Homo sapiens) [1]): Active
IC50 (HepG2): 47 nM
Activity (Tubulin (Homo sapiens) [7]): Dose-dependent effect
Activity (Tubulin (Homo sapiens) [8]): tde
IC50 (A549 [15]): 73 nM
IC50 (Tubulin): 3600 nM
IC50 (A549 [22]): 110 nM
Compound: CN(C)c1ccc(/C=C/C(=O)c2ccccc2-c2ccc(F)cc2)cc1
Activity (A549 [2]): Active
Activity (A549 [3]): Dose-dependent effect
Activity (A549 [4]): 75.71%
Activity (A549 [5]): 4.95%
viability at 0.25 µM (A549 [6]): 25.9%
viability at 1 µM (A549 [9]): 8.21%
Activity (A549 [10]): Active
Activity (A549 [11]): 82.06%
Activity (A549 [12]): 83.88%
Ratio IC50 [13]: 0.72
Activity (A549 [14]): 34.43%
Activity (A549 [16]): 9.38%
viability at 0.75 µM (A549 [17]): 8.57%
Activity (A549 [18]): 7.91%
IC50 [19]: 30 nM
Activity (A549 [20]): 41.02%
Activity (A549 [21]): 36.61%
Activity (A549 [23]): 42.86%
Ratio IC50 (A549 [24]): 1.6
Activity (A549 [25]): 45.45%
